# Source: ChEMBL document CHEMBL1152869, “An inhibitor of FtsZ with potent and selective anti-staphylococcal activity” (Science, 2008)
# The source made the active and inactive calls. No cut-off for these calls is given here.
# Tests used:
# Bacillus subtilis [1] = assay: Inhibition of cell division in Bacillus subtilis 168 at 50 uM by phase contrast microscopy; type: functional, organism-based; conditions: subsp. subtilis str. 168
# Bos taurus [2] = species: Bos taurus; assay: Enhancement of bovine brain tubulin polymerization at 25 uM
# Staphylococcus aureus [3] = assay: Antibacterial activity against Staphylococcus aureus bearing FtsZ G193D mutant by broth microdilution method; type: functional
# Staphylococcus aureus [4] = assay: Antibacterial activity against Staphylococcus aureus Smith ATCC 19636 in ip dosed CD1 mouse septicemia model assessed as survival administered 1 hr postinfection measured after 7 days; type: functional
# Staphylococcus warneri = assay: Antibacterial activity against Staphylococcus warneri by broth microdilution method; type: functional
# Staphylococcus aureus [5] = assay: Antibacterial activity against Staphylococcus aureus Smith ATCC 19636 in CD1 mouse septicemia model assessed as survival at 30 mg/kg, sc after 7 days relative to control; type: functional; conditions: 168 h, route subcutaneous
# Method in brief: (§1)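 At 1 h post-infection they received a single SC or IV dose of 3, 10 or 30 mg/kg. Controls were vehicle only and vancomycin 3 mg/kg by the same route. Mortality was recorded daily for 7 days, and ED50 was derived from dose-dependent survival.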
# Staphylococcus aureus [6] = assay: Bactericidal activity against Staphylococcus aureus ATCC 29213 assessed as logarithmic reduction in viable cell numbers at >= MIC after 24 hrs; type: functional
# Bacillus subtilis [7] = assay: Antibacterial activity against Bacillus subtilis bearing FtsZ A47P mutant by broth microdilution method; type: functional
# Staphylococcus hominis = assay: Antibacterial activity against Staphylococcus hominis by broth microdilution method; type: functional
# Bacillus subtilis [8] = assay: Antibacterial activity against Bacillus subtilis by broth microdilution method; type: functional
# Escherichia coli = assay: Antibacterial activity against Escherichia coli by broth microdilution method; type: functional
# Staphylococcus aureus [9] = assay: Antibacterial activity against Staphylococcus aureus Smith ATCC 19636 in iv dosed CD1 mouse septicemia model assessed as survival after 7 days; type: functional; method in brief: as §1
# Saccharomyces cerevisiae = assay: Antifungal activity against Saccharomyces cerevisiae by broth microdilution method; type: functional
# Staphylococcus aureus [10] = assay: Antibacterial activity against Staphylococcus aureus by broth microdilution method; type: functional
# [11] = system: Staphylococcus haemolyticus; assay: Antibacterial activity against Staphylococcus haemolyticus by broth microdilution method; type: functional
# Enterococcus faecalis = assay: Antibacterial activity against Enterococcus faecalis by broth microdilution method; type: functional
# Bos taurus [12] = species: Bos taurus; assay: Inhibition of bovine brain tubulin polymerization at 64 ug/ml
# Staphylococcus aureus [13] = assay: Antibacterial activity against multidrug-resistant Staphylococcus aureus by broth microdilution method; type: functional
# Staphylococcus aureus [14] = assay: Inhibition of cell division in Staphylococcus aureus ATCC 29213 assessed as enlargement of cells at 2 ug/ml by phase contrast microscopy; type: functional, organism-based
# Method in brief: (§2)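 S. aureus ATCC 29213 cells grown with or without compound at 2 μg/ml; cell morphology examined by phase-contrast microscopy.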
# Staphylococcus aureus [15] = assay: Antibacterial activity against Staphylococcus aureus bearing FtsZ G196A mutant by broth microdilution method; type: functional
# Staphylococcus aureus [16] = assay: Bactericidal activity against Staphylococcus aureus ATCC 29213 assessed as reduction in cell viability at 2 ug/ml within 24 hrs by serial dilution method
# Bos taurus [17] = species: Bos taurus; assay: Enhancement of bovine brain tubulin polymerization at 64 ug/ml
# Staphylococcus aureus [18] = assay: Antibacterial activity against Staphylococcus aureus Smith ATCC 19636 in CD1 mouse septicemia model assessed as survival at 30 mg/kg, iv after 7 days relative to control; type: functional; conditions: 168 h; method in brief: as §1
# Staphylococcus aureus [19] = assay: Antibacterial activity against Staphylococcus aureus bearing FtsZ V214F mutant by broth microdilution method; type: functional
# [20] = target: T1, Cell division protein FtsZ (Bacillus subtilis (strain 168)) (UniProt P17865); assay: Inhibition of GFP-FtsZ localization in Bacillus subtilis 2020 assessed as protein mislocalization to assemble into cytokinetic ring at 8 ug/ml by florescence microscopy
# T1 sequence (whole entry): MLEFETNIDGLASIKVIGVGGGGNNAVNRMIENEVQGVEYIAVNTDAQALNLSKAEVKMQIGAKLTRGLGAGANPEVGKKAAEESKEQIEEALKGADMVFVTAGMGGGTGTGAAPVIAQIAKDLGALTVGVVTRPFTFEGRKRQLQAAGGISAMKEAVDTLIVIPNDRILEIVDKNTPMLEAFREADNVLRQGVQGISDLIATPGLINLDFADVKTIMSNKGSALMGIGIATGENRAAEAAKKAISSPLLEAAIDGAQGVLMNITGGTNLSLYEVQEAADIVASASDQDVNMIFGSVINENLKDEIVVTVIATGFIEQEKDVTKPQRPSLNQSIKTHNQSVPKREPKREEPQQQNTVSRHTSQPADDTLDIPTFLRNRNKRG
# Method in brief: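 B. subtilis 2020 carrying gfp-ftsZ cultured with or without compound at 8 μg/ml; FtsZ localization visualized by fluorescence microscopy.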
# Staphylococcus aureus [21] = assay: Antibacterial activity against Staphylococcus aureus bearing FtsZ G266S mutant by broth microdilution method; type: functional
# Staphylococcus aureus [22] = assay: Antibacterial activity against Staphylococcus aureus bearing FtsZ N263K mutant by broth microdilution method; type: functional
# [23] = system: Staphylococcus epidermidis; assay: Antibacterial activity against Staphylococcus epidermidis by broth microdilution method; type: functional
# [24] = target: T2, Cell division protein FtsZ (Staphylococcus aureus, UniProt P0A031); assay: (§3) Inhibition of Staphylococcus aureus FtsZ GTPase activity
# T2 sequence (P0A031 whole entry): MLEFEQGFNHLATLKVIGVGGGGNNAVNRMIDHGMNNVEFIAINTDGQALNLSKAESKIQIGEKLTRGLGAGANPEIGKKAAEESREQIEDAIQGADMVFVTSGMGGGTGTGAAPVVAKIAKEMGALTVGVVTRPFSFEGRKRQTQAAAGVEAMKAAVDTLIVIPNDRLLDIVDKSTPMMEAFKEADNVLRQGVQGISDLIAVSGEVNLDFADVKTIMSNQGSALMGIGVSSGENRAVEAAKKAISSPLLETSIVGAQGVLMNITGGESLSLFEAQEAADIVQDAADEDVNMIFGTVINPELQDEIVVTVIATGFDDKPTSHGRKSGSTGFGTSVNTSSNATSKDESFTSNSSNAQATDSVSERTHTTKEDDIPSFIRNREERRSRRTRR
# Method in brief: (§4)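 S. aureus FtsZ cloned, overexpressed and purified; in vitro GTPase activity measured across a compound concentration series; IC50 derived from concentration-dependent inhibition.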
# [25] = target: T3, Cell division protein FtsZ (Staphylococcus aureus) (UniProt P0A031); assay: as §3; method in brief: as §4
# T3 sequence (whole entry): T2 sequence (P0A031 whole entry)
# [26] = system: Staphylococcus lugdunensis; assay: Antibacterial activity against Staphylococcus lugdunensis by broth microdilution method; type: functional
# Bacillus subtilis [27] = assay: Inhibition of cell division in Bacillus subtilis 168 assessed as elongation of cells at 2 ug/ml by phase contrast microscopy; type: functional, organism-based; conditions: subsp. subtilis str. 168
# Method in brief: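 B. subtilis 168 cells grown with or without compound at 2 μg/ml; cell morphology examined by phase-contrast microscopy.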
# Staphylococcus aureus [28] = assay: Antibacterial activity against methicillin-resistant Staphylococcus aureus by broth microdilution method; type: functional
# Staphylococcus aureus [29] = assay: Antibacterial activity against Staphylococcus aureus bearing FtsZ R191P mutant by broth microdilution method; type: functional
# Staphylococcus aureus [30] = assay: Antibacterial activity against Staphylococcus aureus Smith ATCC 19636 in sc dosed CD1 mouse septicemia model assessed as survival after 7 days; type: functional; method in brief: as §1
# Bacillus subtilis [31] = assay: Antibacterial activity against Bacillus subtilis bearing FtsZ V307R mutant by broth microdilution method; type: functional
# Bacillus subtilis [32] = assay: Antibacterial activity against Bacillus subtilis bearing FtsZ G196A mutant by broth microdilution method; type: functional
# [33] = system: Staphylococcus saprophyticus; assay: Antibacterial activity against Staphylococcus saprophyticus by broth microdilution method; type: functional
# HepG2 = assay: Cytotoxicity against human HepG2 cells; type: cell-based
# Haemophilus influenzae = assay: Antibacterial activity against Haemophilus influenzae by broth microdilution method; type: functional
# Staphylococcus aureus [34] = assay: Inhibition of cell division in Staphylococcus aureus ATCC 29213 assessed as enlargement of cells at 2 ug/ml within 2 hrs by phase contrast microscopy; type: functional, organism-based; method in brief: as §2
# Bacillus subtilis [35] = assay: Antibacterial activity against Bacillus subtilis bearing FtsZ V307H mutant by broth microdilution method; type: functional
# Pseudomonas aeruginosa = assay: Antibacterial activity against Pseudomonas aeruginosa by broth microdilution method; type: functional
# Streptococcus pneumoniae = assay: Antibacterial activity against Streptococcus pneumoniae by broth microdilution method; type: functional
structure (smiles),measurement,setting,value
CC(=O)O[C@H]1C(=O)[C@@]2(C)[C@H]([C@H](OC(=O)c3ccccc3)[C@]3(O)C[C@H](OC(=O)[C@H](O)[C@@H](NC(=O)c4ccccc4)c4ccccc4)C(C)=C1C3(C)C)[C@]1(OC(C)=O)CO[C@@H]1C[C@@H]2O,Activity,Bacillus subtilis [1],inactive
same,Activity,Bos taurus [2],Active
NC(=O)c1c(F)ccc(OCc2nc3cc(Cl)cnc3s2)c1F,MIC,Staphylococcus aureus [3],> 512 µg/mL
same,ED50,Staphylococcus aureus [4],3.1 mg/kg
same,MIC,Staphylococcus warneri,1 µg/mL
same,survival at 30 mg/kg,Staphylococcus aureus [5],100%
same,Activity,Staphylococcus aureus [6],>3
same,MIC,Bacillus subtilis [7],1 µg/mL
same,MIC,Staphylococcus hominis,1 µg/mL
same,MIC,Bacillus subtilis [8],0.5 µg/mL
same,MIC,Escherichia coli,> 64 µg/mL
same,Activity,Staphylococcus aureus [9],Dose-dependent effect
same,ED50,Staphylococcus aureus [9]; 168 h,10.2 mg/kg
same,MIC,Saccharomyces cerevisiae,> 64 µg/mL
same,MIC,Staphylococcus aureus [10],1 µg/mL
same,MIC,[11],0.5 µg/mL
same,MIC,Enterococcus faecalis,> 64 µg/mL
same,Activity,Bos taurus [12],inactive
same,MIC,Staphylococcus aureus [13],1 µg/mL
same,Activity,Staphylococcus aureus [14],Active
same,MIC,Staphylococcus aureus [15],> 512 µg/mL
same,Activity,Staphylococcus aureus [16],Active
same,Activity,Bos taurus [17],inactive
same,survival at 30 mg/kg,Staphylococcus aureus [18],100%
same,MIC,Staphylococcus aureus [19],> 512 µg/mL
same,Activity,[20],Active
same,MIC,Staphylococcus aureus [21],> 512 µg/mL
same,MIC,Staphylococcus aureus [22],> 512 µg/mL
same,MIC,[23],1 µg/mL
same,IC50,[24],155 nM
same,Activity,[25],Dose-dependent effect
same,MIC,[26],1 µg/mL
same,Activity,Bacillus subtilis [27],Active
same,MIC,Staphylococcus aureus [28],1 µg/mL
same,MIC,Staphylococcus aureus [29],> 512 µg/mL
same,Activity,Staphylococcus aureus [30],Dose-dependent effect
same,ED50,Staphylococcus aureus [30]; 168 h,7.3 mg/kg
same,MIC,Bacillus subtilis [31],8 µg/mL
same,MIC,Bacillus subtilis [32],> 64 µg/mL
same,MIC,[33],1 µg/mL
same,IC50,HepG2,> 64 µg/mL
same,MIC,Haemophilus influenzae,> 64 µg/mL
same,Activity,Staphylococcus aureus [34],Active
same,MIC,Bacillus subtilis [35],2 µg/mL
same,MIC,Pseudomonas aeruginosa,> 64 µg/mL
same,MIC,Streptococcus pneumoniae,> 64 µg/mL
COc1cccc(C(N)=O)c1,MIC,Bacillus subtilis [7],> 8190 µg/mL
same,MIC,Bacillus subtilis [8],2050 µg/mL
same,MIC,Staphylococcus aureus [10],2050 µg/mL
same,MIC,Bacillus subtilis [31],> 8190 µg/mL
same,MIC,Bacillus subtilis [32],1020 µg/mL
same,MIC,Bacillus subtilis [35],4100 µg/mL
